Experimental data as given in ChEMBL document CHEMBL3351346, “Design, synthesis, structure-function relationship, bioconversion, and pharmacokinetic evaluation of ertapenem prodrugs” (J Med Chem, 2014).

Columns and labels:
[1] = Stability in pH 6.5 simulated gastrointestinal fluid assessed as compound remaining at 50 uM after 3 hrs by LC-MS/MS method; assay type: ADME; conditions: read-out: Stability
Method in brief: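 Compounds at 50 μM were incubated in fasted-state simulated intestinal fluid (FaSSIF, pH 6.5) for over 3 h. Percent remaining was determined by LC-MS/MS.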

[2] = Stability in human plasma assessed as compound remaining at 50 uM at 37 degC after 60 mins by LC-MS/MS method; assay type: ADME, cell-free; conditions: read-out: Stability
Method in brief: (§1)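 Prodrugs were incubated in rat or human plasma for 60 min. Disappearance of prodrug and concomitant appearance of ertapenem were followed by LC-MS/MS, and in selected cases monoesters from partial hydrolysis were also monitored. Ertapenem itself was incubated the same way as a control.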

[3] = Stability in rat plasma assessed as compound remaining at 50 uM at 37 degC after 60 mins by LC-MS/MS method; assay type: ADME, cell-free; conditions: read-out: Stability; method in brief: as §1
Rattus norvegicus [4] = experiment: AUC (0 to 8 hrs) in fasted Sprague-Dawley rat assessed as ertapenem level at 10 mg/kg dosed through intraduodenal route by LC-MS/MS method; assay type: ADME, organism-based, Plasma; design: time < 8 hr, dose 10 mg/kg, route intraduodenal; conditions: in vivo, other
Method in brief: (§2)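 Prodrugs were given intraduodenally to bypass stomach acid. Plasma was sampled at intervals over 8 h, and parent prodrug, the two monoester metabolites and ertapenem were quantified by LC-MS/MS. The lower limit of quantitation was 5 nM. AUC(0–8) was used, and it differed from AUC(0–∞) by ±20%. Vehicles were 30% Captisol or 0.5% methylcellulose, as solution or suspension depending on compound.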

[5] = Stability in pH 2.0 simulated gastric fluid assessed as compound degradation to beta-lactam ring open products at 1 uM after 60 mins by LC-MS/MS method; assay type: ADME; conditions: read-out: Drug degradation
Method in brief: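 Incubation was in simulated gastric fluid (SGF, pH 2.0) for 60 min, with loss to the β-lactam ring-opened product measured by LC-MS/MS.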

[6] = Stability in pH 7.4 phosphate buffer assessed as compound remaining at 50 uM after 3 hrs by LC-MS/MS method; assay type: physicochemical; conditions: read-out: Stability
Canis familiaris [7] = experiment: AUC (0 to 8 hrs) in fasted Beagle dog assessed as ertapenem level at 1 mg/kg, iv by LC-MS/MS method; assay type: ADME, organism-based, Canis lupus familiaris, Plasma; design: time < 8 hr, dose 1 mg/kg, route intravenous; conditions: in vivo
[8] = AUC (0 to 8 hrs) in fasted Sprague-Dawley rat at 1 mg/kg, iv by LC-MS/MS method; assay type: ADME, organism-based; design: time < 8 hr, dose 1 mg/kg, route intravenous; conditions: plasma
Rattus norvegicus [9] = experiment: Oral bioavailability in fasted Sprague-Dawley rat assessed as ertapenem and monoetser metabolites level at 10 mg/kg dosed through intraduodenal route by LC-MS/MS method; assay type: ADME, organism-based; conditions: in vivo
Method in brief: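 Total absorption followed intraduodenal dosing with LC-MS/MS of plasma over 8 h. It was calculated as the combined dose-normalized AUC of circulating parent prodrug, ertapenem and two monoesters, divided by dose-normalized AUC of ertapenem given iv. Vehicle was 30% Captisol or 0.5% methylcellulose.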

Canis familiaris [10] = experiment: AUC (0 to 8 hrs) in fasted Beagle dog assessed as ertapenem level at 10 mg/kg dosed through intraduodenal route by LC-MS/MS method; assay type: ADME, organism-based, Canis lupus familiaris, Plasma; design: time < 8 hr, dose 10 mg/kg, route intraduodenal; conditions: in vivo, other; method in brief: as §2
Rattus norvegicus [11] = experiment: Oral bioavailability in fasted Sprague-Dawley rat assessed as ertapenem level at 10 mg/kg dosed through intraduodenal route by LC-MS/MS method; assay type: ADME, organism-based; conditions: in vivo
Method in brief: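 After intraduodenal dosing, plasma over 8 h was analysed by LC-MS/MS. Bioavailability was calculated as dose-normalized AUC of ertapenem formed from the prodrug divided by dose-normalized AUC of ertapenem dosed iv. Vehicle was 30% Captisol or 0.5% methylcellulose.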

For `C[C@@H](O)[C@H]1C(=O)N2C(C(=O)[O-])=C(S[C@@H]3CN[C@H](C(=O)Nc4cccc(C(=O)O)c4)C3)[C@H](C)[C@H]12.O.[Na+]`, the remaining at 3 h, 50 µM [1] was > 95%, the remaining at 1 h, 50 µM [2] was 100% and the remaining at 1 h, 50 µM [3] was 100%. The AUC (Rattus norvegicus [4]) was 0.5 µM·h, the degraded at 1 h, 1 µM [5] was > 25% and the remaining at 3 h, 50 µM [6] was > 95%. For the same compound, the AUC (Canis familiaris [7]) was 8.9 µM·h, the AUC(0-t) at 8 h [8] was 7.8 µM·h and the F (Rattus norvegicus [9]) was 0.7%. For the same compound, the AUC (Canis familiaris [10]) was 1.4 µM·h and the F (Rattus norvegicus [11]) was 0.7%.
